The source made the active and inactive calls. The calls are words filed in the database; no cut-off is given here.
Assays:
[1] = test system: HOS; assay: Cytotoxicity against human HOS cells after 3 days by SRB assay; type: functional, cell-based; details: 72 h
Outline: (§1)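 Freshly trypsinized cells were seeded at 1500-7500 cells per well with test compound added from DMSO-diluted stock and cultured for 3 days. Attached cells were fixed with cold 50% trichloroacetic acid, stained with 0.4% sulforhodamine B, and the bound dye was solubilized and read at 562 nm. IC50 is the concentration giving a 50% drop in absorbance, or growth, relative to untreated cells.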

[2] = test system: CAKI-1; assay: Cytotoxicity against human Caki1 cells after 3 days by SRB assay; type: functional, cell-based; details: CAKI-1, 72 h; outline: as §1
[3] = test system: KB; assay: Cytotoxicity against etoposide-resistant human KB cells after 3 days by SRB assay; type: functional, cell-based; details: 72 h; outline: as §1
[4] = test system: KB; assay: Cytotoxicity against human KB cells after 3 days by SRB assay; type: functional, cell-based; details: 72 h; outline: as §1
[5] = Cytotoxicity against vincristine-resistant human KBVIN cells after 3 days by SRB assay; type: functional, cell-based; details: 72 h; outline: as §1
[6] = test system: MCF7; assay: Cytotoxicity against human MCF7 cells after 3 days by SRB assay; type: functional, cell-based; details: MCF7, 72 h; outline: as §1
[7] = Cytotoxicity against human U87MG cells after 3 days by SRB assay; type: functional, cell-based, U-87MG ATCC; details: U-87 MG, 72 h; outline: as §1
[8] = test system: A549; assay: Cytotoxicity against human A549 cells after 3 days by SRB assay; type: functional, cell-based; details: A549, 72 h; outline: as §1
[9] = test system: KB; assay: Cytotoxicity against camptothecin-resistant human KB cells after 3 days by SRB assay; type: functional, cell-based; details: 72 h; outline: as §1
[10] = test system: 1A9; assay: Cytotoxicity against human 1A9 cells after 3 days by SRB assay; type: functional, cell-based; details: 1A9, 72 h; outline: as §1
[11] = test system: 1A9; assay: Cytotoxicity against paclitaxel-resistant human 1A9 cells after 3 days by SRB assay; type: functional, cell-based; details: 1A9, 72 h; outline: as §1
[12] = test system: CAKI-1; assay: Cytotoxicity against human Caki1 cells at 10 uM after 3 days by SRB assay; type: functional; details: for inhibition at 10 µM: CAKI-1, 72 h
[13] = test system: 1A9; assay: Cytotoxicity against paclitaxel-resistant human 1A9 cells at 10 uM after 3 days by SRB assay; type: functional; details: for inhibition at 10 µM: 1A9, 72 h
[14] = test system: KB; assay: Cytotoxicity against human KB cells at 10 uM after 3 days by SRB assay; type: functional
[15] = test system: KB; assay: Cytotoxicity against etoposide-resistant human KB cells at 10 uM after 3 days by SRB assay; type: functional
[16] = test system: KB; assay: Cytotoxicity against vincristine-resistant human KBVIN cells at 10 uM after 3 days by SRB assay; type: functional
[17] = test system: 1A9; assay: Cytotoxicity against human 1A9 cells at 10 uM after 3 days by SRB assay; type: functional, cell-based
[18] = test system: MCF7; assay: Cytotoxicity against human MCF7 cells at 10 uM after 3 days by SRB assay; type: functional; details: MCF7, 72 h
[19] = test system: HOS; assay: Cytotoxicity against human HOS cells at 10 uM after 3 days by SRB assay; type: functional, cell-based
[20] = test system: KB; assay: Cytotoxicity against camptothecin-resistant human KB cells at 10 uM after 3 days by SRB assay; type: functional, cell-based
[21] = test system: A549; assay: Cytotoxicity against human A549 cells at 10 uM after 3 days by SRB assay; type: functional
[22] = (§2) Cytotoxicity against human U87MG cells at 10 uM after 3 days by SRB assay; type: functional, U-87MG ATCC; details: U-87 MG, 72 h
[23] = test system: U-87MG ATCC; assay: as §2; type: functional

## C=C(C)C1CC2=C(O1)c1ccccc1C(=O)C2=O (configuration not stated)
[1]
  IC50: 4 µM
[2]
  IC50: 9.6 µM
[3]
  IC50: 3 µM
[4]
  IC50: 3 µM
[5]
  IC50: 3.9 µM
[6]
  IC50: 1.2 µM
[7]
  IC50: 3.4 µM
[8]
  IC50: 2.7 µM
[9]
  IC50: 2.2 µM
[10]
  IC50: 2.1 µM
[11]
  IC50: 2.3 µM

## C=C(C)C1CC2=C(O1)C(=O)c1ccccc1C2=O (stereo not drawn) [DEHYDROISO-ALPHA-LAPACHONE]
[1]
  IC50: 3.6 µM
[2]
  IC50: > 10 µM
[3]
  IC50: 3.5 µM
[4]
  IC50: 4.1 µM
[12]
  inhibition at 10 µM: 26%
[5]
  IC50: 5.7 µM
[6]
  IC50: 1.2 µM
[7]
  IC50: 2.6 µM
[8]
  IC50: 6.4 µM
[9]
  IC50: 3.2 µM
[10]
  IC50: 2.6 µM
[11]
  IC50: 2.8 µM

## C=C(C)C1CC2=C(O1)c1cccc(OC)c1C(=O)C2=O (configuration not stated) [LANTALUCRATIN A]
[1]
  IC50: 4.8 µM
[3]
  IC50: > 5 µM
[13]
  inhibition at 10 µM: 45%
[14]; 72 h
  inhibition at 10 µM: 46%
[4]
  IC50: > 5 µM
[12]
  Activity: inactive
[5]
  IC50: > 5 µM
[6]
  IC50: 1.6 µM
[7]
  IC50: 4.7 µM
[8]
  IC50: 3.3 µM
[9]
  IC50: 2.1 µM
[10]
  IC50: 3.9 µM
[15]; 72 h
  inhibition at 10 µM: 43%
[16]; 72 h
  inhibition at 10 µM: 17%
[11]
  IC50: > 5 µM

## C=C(C)C1CC2=C(O1)c1cccc(O)c1C(=O)C2=O (configuration not stated) [LANTALUCRATIN B]
[1]
  IC50: 2.5 µM
[2]
  IC50: > 5 µM
[3]
  IC50: 2.1 µM
[4]
  IC50: 2.3 µM
[12]
  inhibition at 10 µM: 16%
[5]
  IC50: 2.4 µM
[6]
  IC50: 1 µM
[7]
  IC50: 1.9 µM
[8]
  IC50: 1.8 µM
[9]
  IC50: 1 µM
[10]
  IC50: 1.5 µM
[11]
  IC50: 2.1 µM

## C=C(C)C1CC2=C(O1)c1ccc(O)cc1C(=O)C2=O (configuration not stated) [LANTALUCRATIN C]
[1]
  IC50: 4.7 µM
[3]
  IC50: 5.8 µM
[4]
  IC50: 6.9 µM
[5]
  IC50: 6.3 µM
[6]
  IC50: 4.9 µM
[7]
  IC50: 7.3 µM
[8]
  IC50: 6 µM
[9]
  IC50: 5.2 µM
[10]
  IC50: 9.4 µM
[11]
  IC50: 6.5 µM

## C=C(C)C(O)CC1=C(OC)C(=O)c2c(OC)cccc2C1=O (configuration not stated) [LANTALUCRATIN D]
[17]
  Activity: inactive
[18]
  inhibition at 10 µM: 20%
[19]
  Activity: inactive
[13]
  inhibition at 10 µM: 14%
[20]
  Activity: inactive
[14]
  Activity: inactive
[12]
  Activity: inactive
[6]
  IC50: > 10 µM
[7]
  IC50: > 10 µM
[21]; A549, 72 h
  inhibition at 10 µM: 7%
[8]
  IC50: > 10 µM
[22]
  inhibition at 10 µM: 8%
[15]
  Activity: inactive
[16]
  Activity: inactive
[11]
  IC50: > 10 µM

## C=C(C)C(O)CC1=C(OC)C(=O)c2c(OC)ccc(O)c2C1=O (configuration not stated) [LANTALUCRATIN E]
[1]
  IC50: 8.7 µM
[2]
  IC50: > 10 µM
[20]
  Activity: inactive
[14]
  Activity: inactive
[12]
  inhibition at 10 µM: 8%
[6]
  IC50: 5.5 µM
[7]
  IC50: 7 µM
[8]
  IC50: 8.7 µM
[10]
  IC50: 1.3 µM
[15]
  Activity: inactive
[16]
  Activity: inactive
[11]
  IC50: 2.5 µM

## C=C(C)C(O)CC1=C(OC)C(=O)c2cc(OC)c(O)c(O)c2C1=O (configuration not stated) [LANTALUCRATIN F]
[17]
  Activity: inactive
[2]
  IC50: > 10 µM
[18]
  inhibition at 10 µM: 9%
[19]
  Activity: inactive
[13]
  Activity: inactive
[20]
  Activity: inactive
[14]
  Activity: inactive
[12]
  inhibition at 10 µM: 13%
[6]
  IC50: > 10 µM
[21]
  Activity: inactive
[23]
  Activity: inactive
[15]
  Activity: inactive
[16]
  Activity: inactive

## CC1(C)CCC2=C(O1)c1ccccc1C(=O)C2=O [LAPACHONE]
[1]
  IC50: 1.4 µM
[2]
  IC50: > 5 µM
[3]
  IC50: 1.8 µM
[4]
  IC50: 1.2 µM
[12]
  inhibition at 10 µM: 42%
[5]
  IC50: 2.2 µM
[6]
  IC50: 0.8 µM
[7]
  IC50: 2 µM
[8]
  IC50: 1.5 µM
[9]
  IC50: 1 µM
[10]
  IC50: 0.8 µM
[11]
  IC50: 0.8 µM
